According to the M2OR odorant receptor database:

Key:
Conditions in all cases: stereoisomer not certain
[1] = system: OR2M5 G255A
In short: (§1)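 Each receptor–molecule pair is labelled responsive or non-responsive (inactive) according to whether the original authors judged the measured signal statistically different from baseline. The data were taken from the main text and supplementary material of published papers and checked for typos and inconsistencies. Assay methods differed by source, with transient luciferase assays in mammalian cell lines being common.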

[2] = system: OR2M5 L273M
Sequence of OR2M5 L273M (as listed by the source, stated change not applied): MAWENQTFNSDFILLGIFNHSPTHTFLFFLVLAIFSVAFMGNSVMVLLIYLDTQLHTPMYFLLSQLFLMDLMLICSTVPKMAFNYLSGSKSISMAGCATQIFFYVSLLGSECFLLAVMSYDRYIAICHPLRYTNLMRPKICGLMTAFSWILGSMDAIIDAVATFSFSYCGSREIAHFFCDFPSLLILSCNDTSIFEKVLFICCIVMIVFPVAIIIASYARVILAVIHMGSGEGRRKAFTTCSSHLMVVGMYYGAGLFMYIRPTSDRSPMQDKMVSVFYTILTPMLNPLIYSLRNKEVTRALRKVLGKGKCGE
In short: as §1

[3] = system: OR2M5 M154T
Sequence of OR2M5 M154T (as listed by the source, stated change not applied): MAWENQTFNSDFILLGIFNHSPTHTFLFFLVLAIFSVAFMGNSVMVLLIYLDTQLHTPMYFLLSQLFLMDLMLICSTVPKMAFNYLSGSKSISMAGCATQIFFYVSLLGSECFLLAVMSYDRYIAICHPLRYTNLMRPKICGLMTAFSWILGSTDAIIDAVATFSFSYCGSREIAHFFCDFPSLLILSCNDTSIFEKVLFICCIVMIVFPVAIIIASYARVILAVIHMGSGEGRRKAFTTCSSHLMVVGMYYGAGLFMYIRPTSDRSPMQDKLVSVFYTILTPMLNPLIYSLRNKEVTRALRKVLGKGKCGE
In short: as §1

[4] = system: OR2M5 S119A
Sequence of OR2M5 S119A (as listed by the source, stated change not applied): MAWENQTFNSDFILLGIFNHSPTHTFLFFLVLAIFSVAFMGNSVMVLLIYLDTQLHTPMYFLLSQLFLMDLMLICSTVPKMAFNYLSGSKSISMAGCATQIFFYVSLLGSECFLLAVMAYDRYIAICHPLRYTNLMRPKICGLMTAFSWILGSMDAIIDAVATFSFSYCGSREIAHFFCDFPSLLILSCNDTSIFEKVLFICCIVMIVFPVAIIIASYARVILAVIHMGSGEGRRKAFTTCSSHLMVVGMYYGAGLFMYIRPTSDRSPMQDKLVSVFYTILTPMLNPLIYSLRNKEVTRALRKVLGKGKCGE
In short: as §1

[5] = system: OR2M5 V105T A156G A160V G255A
In short: as §1

[6] = system: OR2M5 V105T A156G G255A L273M
In short: as §1

[7] = system: OR2M5 V105T A156G G255A
In short: as §1

[8] = system: OR2M5 V105T A156G V198I G255A
In short: as §1

[9] = system: OR2M5 V105T A156G
In short: as §1

[10] = system: OR2M5 V105T G255H
In short: as §1

Measured: odorant receptor agonist call;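 note: active if original authors judged signal statistically different from baseline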

Sequence of OR2M5 G255A (as listed by the source, stated change not applied): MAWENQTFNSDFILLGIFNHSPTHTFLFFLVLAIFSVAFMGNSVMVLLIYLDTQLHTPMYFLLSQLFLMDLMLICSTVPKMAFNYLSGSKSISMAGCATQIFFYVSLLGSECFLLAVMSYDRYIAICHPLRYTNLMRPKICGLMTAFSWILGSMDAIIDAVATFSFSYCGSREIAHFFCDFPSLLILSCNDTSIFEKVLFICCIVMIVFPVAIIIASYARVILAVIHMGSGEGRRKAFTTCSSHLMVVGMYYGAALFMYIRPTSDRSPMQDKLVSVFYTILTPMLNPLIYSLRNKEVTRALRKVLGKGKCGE

CCC(S)C(C)CO (stereo not given)
inactive: all assays above
